Results from different studies.
pIC50: −log10 of the molar value. Converted amounts (≈) assume the structure as drawn.

| Structure (SMILES) | tested on | effect on | method | time | setting | quantity | value |
| --- | --- | --- | --- | --- | --- | --- | --- |
| CC(C)(C)CC(C)(C)Nc1c(-c2ccc(Cl)cc2)nc2ncccn12 | Leishmania amazonensis | parasite growth | MTT | 72 h | promastigote | pIC50 | 4.44 |
| COc1ccc([S+]([O-])c2ccccc2)c(OC)c1OC (stereo not drawn) | Leishmania braziliensis | parasite growth | MTT | 24 h | promastigote | pIC50 | 4.20 |
| Cc1[nH]c(C)c(-c2ccc(OCc3ccc(OC(F)(F)F)cc3)nc2)c(=O)c1Cl | HEK293 | cell growth or viability |  |  |  | pIC50 | < 5.00 |
| COc1ccc(Sc2ccc(C)cc2)c(OC)c1OC | Leishmania braziliensis | parasite growth | MTT | 24 h | promastigote | pIC50 | 4.39 |
| O=C1NN=C(N=Cc2ccc(O)cc2O)C1=NNn1c(-c2ccccc2)nc2ccccc2c1=O | Trichophyton rubrum | microbial growth | broth dilution |  |  | MIC | 53.5 µM (≈ 25 µg/mL) |
| COc1ccc2c(NN=Cc3ccc(Cl)cc3)ccnc2c1 | HEK293 | cell growth or viability |  |  |  | pIC50 | < 5.00 |
| COc1cccc(-c2nc3ncccn3c2NC(C)(C)CC(C)(C)C)c1 | Leishmania amazonensis | parasite growth | MTT | 72 h | promastigote | pIC50 | 4.77 |
| Cc1[nH]c2ccc(C#N)cc2c(=O)c1Br | HEK293 | cell growth or viability |  |  |  | pIC50 | < 5.00 |
| O=C1NN=C(N=Cc2ccc(O)c(O)c2)C1=NNn1c(-c2ccccc2)nc2ccccc2c1=O | Trichophyton rubrum | microbial growth | broth dilution |  |  | MIC | 107 µM (≈ 50 µg/mL) |
| COc1ccc(Nc2c(-c3ccc4c(c3)OCO4)nc3ncccn23)cc1 | Leishmania amazonensis | parasite growth | MTT | 72 h | promastigote | pIC50 | < 4.00 |
| CC1=NN(CNc2ccc(C(=O)O)cc2)C(=O)C1=NNn1c(-c2ccccc2)nc2ccccc2c1=O | Trichophyton rubrum | microbial growth | broth dilution |  |  | MIC | 101 µM (≈ 50 µg/mL) |
| CC(C)(C)Nc1c(-c2ccc3c(c2)OCO3)nc2ncccn12 | Leishmania amazonensis | parasite growth | MTT | 72 h | promastigote | pIC50 | < 4.00 |
